{"source": "paper PMC9444296", "about": "(Investigative Radiology, 2022)", "key": {"CYP3A4 [1]": {"molecular_target": "CYP3A4 (Homo sapiens, UniProt P08684)", "sequence (P08684 whole entry)": "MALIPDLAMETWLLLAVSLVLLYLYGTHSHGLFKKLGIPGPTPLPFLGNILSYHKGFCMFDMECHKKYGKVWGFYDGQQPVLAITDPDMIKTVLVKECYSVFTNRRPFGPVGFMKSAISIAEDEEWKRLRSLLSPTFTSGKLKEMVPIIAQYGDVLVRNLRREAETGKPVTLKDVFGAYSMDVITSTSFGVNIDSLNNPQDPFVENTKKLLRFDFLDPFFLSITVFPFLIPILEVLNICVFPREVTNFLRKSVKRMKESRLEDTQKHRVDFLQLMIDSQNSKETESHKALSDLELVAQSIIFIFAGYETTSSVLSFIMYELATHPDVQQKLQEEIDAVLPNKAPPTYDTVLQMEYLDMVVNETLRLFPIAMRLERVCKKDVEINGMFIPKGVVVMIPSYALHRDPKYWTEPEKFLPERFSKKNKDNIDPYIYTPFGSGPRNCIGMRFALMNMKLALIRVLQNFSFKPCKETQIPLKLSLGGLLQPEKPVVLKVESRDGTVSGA", "conditions": "0.01, 0.1, 1, 10, and 100 μM, pooled human liver microsomes 0.5 mg/mL"}, "beagle dogs": {"system": "beagle dogs", "assay": "Single and repeated dose toxicity and toxicokinetics in beagle dogs", "format": "in vivo, dog", "conditions": "for accumulation ratio AUC0–24h (D14)/AUC0–24h (D1) of Gd: 14 days", "in_short": "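GLP study in beagle dogs aged 6–7 months (M 7.34–10.58 kg, F 6.50–9.87 kg). Dosing was a single IV 0.70 mmol/kg or daily IV 0.07, 0.21 or 0.70 mmol/kg/d for 2 weeks, with saline placebo and a 2-week recovery. Clinical observation, organ weights and macro/microscopic histopathology were done. Gd accumulation ratio was AUC0–24h(D14)/AUC0–24h(D1).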"}, "CAV1.2": {"molecular_target": "CAV1.2 (Homo sapiens, UniProt Q13936)", "assay": "SAFETYscan E/IC50 assay, CAV1.2", "format": "biochemical", "conditions": "concentration range 0.005 to 100 μM", "in_short": "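Contract-laboratory in vitro panel of 78 targets, run in agonist and/or antagonist modes under provider SOPs over 0.005 to 100 μM. Panel formats included enzyme fragment complementation, FLIPR-based cellular assays, kinase binding and enzymatic assays.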"}, "EDB protein fragment": {"molecular_target": "EDB protein fragment (Homo sapiens, UniProt P02751)", "sequence (P02751 1271-1359 limits assumed)": "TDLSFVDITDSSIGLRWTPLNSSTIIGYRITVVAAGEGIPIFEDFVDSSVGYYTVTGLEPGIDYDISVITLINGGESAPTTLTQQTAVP", "assay": "Binding affinity by surface plasmon resonance", "conditions": "read-out: average binding affinity (Kd); SPR, n = 4", "in_short": "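EDB protein fragment desalted into 10 mM PBS pH 7.4, then amine-coupled to a CM5 chip active cell (25 μg/mL in 10 mM acetate pH 4.5, 3 min at 10 μL/min, about 1500 RU). Both cells were ethanolamine-blocked (pH 8.5, 7 min). Test compound (1.0 mM stock in 0.05% Tween-20/10 mM PBS pH 7.4 running buffer) was injected at varying concentrations for 120 s at 50 μL/min, with 5 min dissociation. Kd came from instrument evaluation software.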"}, "MDR1": {"molecular_target": "MDR1 (Homo sapiens, UniProt P08183)", "assay": "MDR1 inhibition, membrane vesicles", "format": "in vitro ADME", "conditions": "1, 5, 10, 50, and 100 μM"}, "OCT2": {"molecular_target": "OCT2 (Homo sapiens, UniProt O15244)", "assay": "OCT2 inhibition, HEK293 cells", "format": "in vitro ADME", "conditions": "1, 5, 10, 50, and 100 μM"}, "Gd": {"assay": "Gd", "format": "physicochemical", "conditions": "HPLC-UV", "in_short": "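Test compound at 0.25 mM (final) was incubated with 0.25 mM DOTA, DTPA, HP-DO3A or EDTA, or with 0.50 mM ZnCl₂. Buffers were 0.05 M acetate pH 5 or 0.05 M Tris pH 7.4, at room temperature (25°C) or 37.5°C, for up to 30 days. Intact compound remaining was measured by HPLC-UV (C18; 0.08% TFA acetonitrile/water).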"}, "CYP2C8": {"molecular_target": "CYP2C8 (Homo sapiens, UniProt P10632)", "sequence (P10632 whole entry)": "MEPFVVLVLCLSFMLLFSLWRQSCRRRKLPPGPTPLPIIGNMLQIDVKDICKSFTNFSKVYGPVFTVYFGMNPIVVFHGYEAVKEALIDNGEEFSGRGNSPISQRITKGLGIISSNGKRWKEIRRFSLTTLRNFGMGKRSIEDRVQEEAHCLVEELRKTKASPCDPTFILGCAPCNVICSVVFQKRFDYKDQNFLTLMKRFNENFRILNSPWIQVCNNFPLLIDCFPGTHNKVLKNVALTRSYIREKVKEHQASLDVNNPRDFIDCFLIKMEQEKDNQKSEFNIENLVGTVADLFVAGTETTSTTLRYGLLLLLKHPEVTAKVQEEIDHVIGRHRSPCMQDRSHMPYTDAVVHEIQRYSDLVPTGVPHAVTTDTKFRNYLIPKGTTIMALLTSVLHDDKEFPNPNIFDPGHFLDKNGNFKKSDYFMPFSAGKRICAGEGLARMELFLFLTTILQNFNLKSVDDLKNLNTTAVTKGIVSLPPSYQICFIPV", "assay": "CYP2C8 inhibition in human liver microsomes", "format": "in vitro ADME", "conditions": "highest test concentration (100 μM)"}, "BCRP": {"molecular_target": "BCRP (Homo sapiens, UniProt Q9UNQ0)", "sequence (Q9UNQ0 whole entry)": "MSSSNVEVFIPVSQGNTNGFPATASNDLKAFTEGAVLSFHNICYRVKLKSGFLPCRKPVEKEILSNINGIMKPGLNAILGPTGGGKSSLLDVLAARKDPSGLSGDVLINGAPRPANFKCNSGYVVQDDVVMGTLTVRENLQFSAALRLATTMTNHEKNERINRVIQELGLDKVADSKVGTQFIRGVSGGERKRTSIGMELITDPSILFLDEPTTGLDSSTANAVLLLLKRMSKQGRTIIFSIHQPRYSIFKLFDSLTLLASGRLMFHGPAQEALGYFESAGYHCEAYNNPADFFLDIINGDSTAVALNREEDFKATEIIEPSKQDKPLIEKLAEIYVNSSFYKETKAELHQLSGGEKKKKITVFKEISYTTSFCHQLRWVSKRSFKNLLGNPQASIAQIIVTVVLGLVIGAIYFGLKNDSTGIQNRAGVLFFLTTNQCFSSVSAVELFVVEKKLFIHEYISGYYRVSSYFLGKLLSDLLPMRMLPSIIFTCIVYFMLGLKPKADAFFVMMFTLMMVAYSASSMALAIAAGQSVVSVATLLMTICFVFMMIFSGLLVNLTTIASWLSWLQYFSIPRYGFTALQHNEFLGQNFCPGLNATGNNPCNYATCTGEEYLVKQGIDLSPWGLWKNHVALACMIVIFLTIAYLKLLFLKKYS", "assay": "BCRP inhibition, membrane vesicles", "format": "in vitro ADME", "conditions": "1, 5, 10, 50, and 100 μM"}, "CYP3A4 [2]": {"system": "CYP3A4", "conditions": "human primary hepatocytes, 1, 10, and 100 μM"}, "MATE1": {"molecular_target": "MATE1 (Homo sapiens, UniProt Q96FL8)", "sequence (Q96FL8 whole entry)": "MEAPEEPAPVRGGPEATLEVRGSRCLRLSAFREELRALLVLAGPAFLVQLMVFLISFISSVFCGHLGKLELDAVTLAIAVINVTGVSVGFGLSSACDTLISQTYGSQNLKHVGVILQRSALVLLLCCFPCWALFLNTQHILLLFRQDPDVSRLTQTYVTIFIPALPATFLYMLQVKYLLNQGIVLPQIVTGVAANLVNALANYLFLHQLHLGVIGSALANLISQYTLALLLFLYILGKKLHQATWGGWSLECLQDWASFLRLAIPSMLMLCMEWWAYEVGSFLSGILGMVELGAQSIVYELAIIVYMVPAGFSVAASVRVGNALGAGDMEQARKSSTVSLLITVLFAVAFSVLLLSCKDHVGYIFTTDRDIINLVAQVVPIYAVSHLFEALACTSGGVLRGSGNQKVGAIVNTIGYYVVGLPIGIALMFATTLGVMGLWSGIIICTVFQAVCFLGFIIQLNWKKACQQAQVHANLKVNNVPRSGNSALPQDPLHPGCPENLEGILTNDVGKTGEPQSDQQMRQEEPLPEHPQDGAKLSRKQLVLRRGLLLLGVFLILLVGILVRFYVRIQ", "assay": "MATE1 inhibition, HEK293 cells", "format": "in vitro ADME", "conditions": "1, 5, 10, 50, and 100 μM"}, "bone marrow of ICR mice": {"system": "bone marrow of ICR mice", "assay": "Micronucleus assay in ICR mice", "format": "in vivo, mouse", "conditions": "ICR mice, 1.39, 0.70, and 0.35 mmol/kg/d for 2 days", "in_short": "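Male ICR mice, 32 in total, were dosed once daily for 2 days: vehicle, 500 or 1000 mg/kg/d (6 per group) or 2000 mg/kg/d (8 mice). Cyclophosphamide monohydrate served as positive control. Bone marrow was collected about 22.5 h after the final dose and scored for micronuclei and for polychromatic to total erythrocytes.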"}, "[3]": {"system": "78 common biological targets", "assay": "SAFETYscan 78-target panel", "format": "biochemical", "conditions": "0.005 to 100 μM"}, "OAT3": {"molecular_target": "OAT3 (Homo sapiens, UniProt Q8TCC7)", "sequence (Q8TCC7 whole entry)": "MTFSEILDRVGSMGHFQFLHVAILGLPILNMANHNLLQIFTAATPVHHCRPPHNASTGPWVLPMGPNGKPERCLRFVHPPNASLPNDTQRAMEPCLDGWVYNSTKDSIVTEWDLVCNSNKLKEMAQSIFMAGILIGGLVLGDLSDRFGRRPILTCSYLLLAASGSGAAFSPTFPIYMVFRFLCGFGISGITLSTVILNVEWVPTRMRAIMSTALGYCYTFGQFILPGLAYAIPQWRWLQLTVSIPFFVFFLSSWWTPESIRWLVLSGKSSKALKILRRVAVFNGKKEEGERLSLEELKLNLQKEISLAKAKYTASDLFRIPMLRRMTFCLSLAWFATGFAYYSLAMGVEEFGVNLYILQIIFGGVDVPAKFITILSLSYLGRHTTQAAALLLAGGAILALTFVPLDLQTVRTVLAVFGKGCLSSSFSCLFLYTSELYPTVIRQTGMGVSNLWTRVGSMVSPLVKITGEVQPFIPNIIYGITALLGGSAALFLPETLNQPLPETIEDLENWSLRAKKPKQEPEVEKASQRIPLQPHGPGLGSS", "assay": "OAT3 inhibition, HEK293 cells", "format": "in vitro ADME", "conditions": "1, 5, 10, 50, and 100 μM"}, "[4]": {"assay": "Metabolic stability in beagle dog hepatocytes", "format": "in vitro ADME", "conditions": "2 hours of incubation, LC-MS/MS"}, "[5]": {"assay": "Metabolic stability in CD1 mouse hepatocytes", "format": "in vitro ADME", "conditions": "2 hours of incubation, LC-MS/MS"}, "OAT1": {"molecular_target": "OAT1 (Homo sapiens, UniProt Q4U2R8)", "sequence (Q4U2R8 whole entry)": "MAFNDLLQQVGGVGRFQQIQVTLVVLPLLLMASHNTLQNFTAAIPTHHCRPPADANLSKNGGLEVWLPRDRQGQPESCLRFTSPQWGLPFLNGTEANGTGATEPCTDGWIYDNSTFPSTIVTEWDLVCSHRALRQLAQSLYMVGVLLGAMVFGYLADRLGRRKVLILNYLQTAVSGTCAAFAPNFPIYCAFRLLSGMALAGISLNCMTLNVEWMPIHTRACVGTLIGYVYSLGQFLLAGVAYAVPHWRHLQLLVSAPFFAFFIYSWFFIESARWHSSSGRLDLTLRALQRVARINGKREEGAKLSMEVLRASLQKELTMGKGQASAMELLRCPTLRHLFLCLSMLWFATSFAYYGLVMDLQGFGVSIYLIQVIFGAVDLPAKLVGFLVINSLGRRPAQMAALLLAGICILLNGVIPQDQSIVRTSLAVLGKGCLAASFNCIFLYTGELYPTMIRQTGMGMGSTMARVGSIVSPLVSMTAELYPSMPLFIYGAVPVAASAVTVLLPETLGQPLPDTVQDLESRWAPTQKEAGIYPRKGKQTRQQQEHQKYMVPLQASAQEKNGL", "assay": "OAT1 inhibition, HEK293 cells", "format": "in vitro ADME", "conditions": "1, 5, 10, 50, and 100 μM"}, "MATE2K": {"molecular_target": "MATE2K (Homo sapiens, UniProt Q86VL8)", "sequence (Q86VL8 1-566 isoform Q86VL8-3)": "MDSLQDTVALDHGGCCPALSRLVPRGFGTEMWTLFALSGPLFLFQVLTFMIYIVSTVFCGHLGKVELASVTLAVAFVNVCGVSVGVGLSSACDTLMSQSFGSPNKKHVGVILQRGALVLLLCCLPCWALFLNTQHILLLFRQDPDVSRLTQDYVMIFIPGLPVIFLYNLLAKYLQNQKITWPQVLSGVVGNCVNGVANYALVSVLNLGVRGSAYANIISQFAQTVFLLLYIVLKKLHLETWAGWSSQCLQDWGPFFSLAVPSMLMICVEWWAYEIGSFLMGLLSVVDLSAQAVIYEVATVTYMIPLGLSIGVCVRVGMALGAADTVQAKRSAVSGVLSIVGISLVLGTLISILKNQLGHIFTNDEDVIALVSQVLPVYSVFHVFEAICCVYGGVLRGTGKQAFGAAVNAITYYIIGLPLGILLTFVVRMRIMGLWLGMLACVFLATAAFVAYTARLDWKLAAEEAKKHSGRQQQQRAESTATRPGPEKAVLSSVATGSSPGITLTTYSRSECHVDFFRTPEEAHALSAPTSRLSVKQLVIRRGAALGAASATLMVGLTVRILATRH", "assay": "MATE2K inhibition, HEK293 cells", "format": "in vitro ADME", "conditions": "1, 5, 10, 50, and 100 μM"}, "CNS functions": {"system": "CNS functions", "assay": "CNS safety pharmacology", "format": "in vivo, rat", "conditions": "SD rats, single IV 0.1, 0.3, and 1.0 mmol/kg, functional observational battery", "in_short": "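GLP study in SD rats, 5/sex/group, given a single IV dose of 0, 0.1, 0.3 or 1 mmol/kg. A functional observational battery was run at 0.25, 0.75, 1.5 and 4 h post-dose: home-cage, hand-held and open-field observations, responses to stimuli, forelimb grip strength and body temperature.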"}, "[6]": {"assay": "Plasma stability, rat plasma", "format": "in vitro ADME", "conditions": "0.5 mM, 37°C, HPLC; for average remaining percentage of intact MT218: n = 2", "in_short": "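Test compound at 0.5 mM was incubated in human, rat or dog plasma at 37°C for up to 48 h, with PBS as control. Samples were mixed with methanol, centrifuged, and the intact compound was quantified by analytical reversed-phase (C18) HPLC.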"}, "CYP2D6": {"molecular_target": "CYP2D6 (Homo sapiens, UniProt P10635)", "sequence (P10635 whole entry)": "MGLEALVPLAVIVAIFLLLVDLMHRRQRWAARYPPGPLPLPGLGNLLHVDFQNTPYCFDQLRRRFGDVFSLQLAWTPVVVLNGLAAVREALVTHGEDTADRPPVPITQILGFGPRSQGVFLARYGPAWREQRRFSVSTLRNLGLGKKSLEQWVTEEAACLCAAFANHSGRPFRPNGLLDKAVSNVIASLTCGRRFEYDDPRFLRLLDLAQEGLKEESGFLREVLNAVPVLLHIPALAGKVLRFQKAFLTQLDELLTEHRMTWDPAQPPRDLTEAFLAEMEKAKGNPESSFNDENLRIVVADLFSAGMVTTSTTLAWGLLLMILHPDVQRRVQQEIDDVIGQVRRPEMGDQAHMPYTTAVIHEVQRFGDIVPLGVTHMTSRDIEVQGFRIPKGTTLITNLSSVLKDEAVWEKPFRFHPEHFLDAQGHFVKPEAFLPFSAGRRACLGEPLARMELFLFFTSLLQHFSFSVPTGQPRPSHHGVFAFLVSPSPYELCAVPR", "assay": "CYP2D6 inhibition in human liver microsomes", "format": "in vitro ADME", "conditions": "0.01, 0.1, 1, 10, and 100 μM, pooled human liver microsomes 0.5 mg/mL"}}, "note": "“Also recorded” adds a separate entry of the source.", "data": [{"substance": "ZD2-N3-Gd(HP-DO3A) [MT218]", "values": [{"measurement": "inhibition of CYP3A4 activity", "setting": "CYP3A4 [1]", "result": "did not inhibit"}, {"measurement": "NOAEL", "setting": "beagle dogs; dog, single dosing", "result": "not established"}, {"measurement": "mortality or moribundity", "setting": "beagle dogs; dogs, any dose group, up to 0.70 mmol/kg/d", "result": "no mortality or morbidity; also recorded: No mortality or moribundity"}, {"measurement": "clinical observations (body weight, food consumption, temperature, ophthalmoscopy, hematology, coagulation, clinical chemistry, urinalysis)", "setting": "beagle dogs; dogs, any dose level", "result": "No MT218-related changes"}, {"measurement": "pathological findings", "setting": "beagle dogs; dogs, both sexes, repeated 0.21 mmol/kg/d and 0.70 mmol/kg/d", "result": "reversible renal tubule degeneration"}, {"measurement": "NOAEL", "setting": "beagle dogs; dogs, repeated daily IV dose for 14 days", "result": 0.07, "unit": "mmol/kg/day"}, {"measurement": "pathological findings", "setting": "beagle dogs; dogs, repeated low doses 0.07 mmol/kg/d", "result": "No renal abnormality"}, {"measurement": "pathological findings", "setting": "beagle dogs; dogs, single dose 0.70 mmol/kg, no longer evident on day 15", "result": "mild bilateral tubule degeneration of proximal and distal tubules"}, {"measurement": "clinical signs during the dosing period", "setting": "beagle dogs; dogs, single- and repeated-medium and high-dose groups, disappeared after dosing completion", "result": "Sporadic symptoms of emesis, retching, and salivation"}, {"measurement": "accumulation ratio AUC0–24h (D14)/AUC0–24h (D1) of Gd", "setting": "beagle dogs; female dogs, high dose 0.70 mmol/kg/d IV", "result": 1.00}, {"measurement": "accumulation ratio AUC0–24h (D14)/AUC0–24h (D1) of Gd", "setting": "beagle dogs; female dogs, low dose 0.07 mmol/kg/d IV", "result": 0.91}, {"measurement": "accumulation ratio AUC0–24h (D14)/AUC0–24h (D1) of Gd", "setting": "beagle dogs; female dogs, medium dose 0.21 mmol/kg/d IV", "result": 0.99}, {"measurement": "accumulation ratio AUC0–24h (D14)/AUC0–24h (D1) of Gd", "setting": "beagle dogs; male dogs, high dose 0.70 mmol/kg/d IV", "result": 1.02}, {"measurement": "accumulation ratio AUC0–24h (D14)/AUC0–24h (D1) of Gd", "setting": "beagle dogs; male dogs, low dose 0.07 mmol/kg/d IV", "result": 0.92}, {"measurement": "accumulation ratio AUC0–24h (D14)/AUC0–24h (D1) of Gd", "setting": "beagle dogs; male dogs, medium dose 0.21 mmol/kg/d IV", "result": 1.07}, {"measurement": "inhibition rate", "setting": "CAV1.2", "result": 15.58, "unit": "%"}, {"measurement": "Kd", "setting": "EDB protein fragment", "result": 3.45, "unit": "µM"}, {"measurement": "inhibition of MDR1 transporter activity", "setting": "MDR1", "result": "no inhibition potential"}, {"measurement": "inhibition of OCT2 transporter activity", "setting": "OCT2", "result": "no inhibition potential"}, {"measurement": "duration of chelation stability", "setting": "Gd; pH 5 (0.05 M acetate), 25°C", "result": "at least 30 days"}, {"measurement": "dissociation of MT218 in the presence of Zn(II) ions", "setting": "Gd; pH 5, 37.5°C, 0.50 mM ZnCl2, at least 30 days", "result": "did not cause dissociation"}, {"measurement": "stability of MT218", "setting": "Gd; pH 5, 37.5°C, acetate buffer", "result": "stable"}, {"measurement": "stability of MT218 in the presence of free chelating ligands", "setting": "Gd; pH 5, 37.5°C, with 0.25 mM DOTA, DTPA, HP-DO3A or EDTA", "result": "Loss of MT218 was observed"}, {"measurement": "relative CYP2C8 activity, of the negative controls", "setting": "CYP2C8", "result": 52.5, "unit": "%"}, {"measurement": "inhibition of BCRP transporter activity", "setting": "BCRP", "result": "no inhibition potential"}, {"measurement": "induction of mRNA expression of CYP3A4", "setting": "CYP3A4 [2]", "result": "did not induce"}, {"measurement": "induction on enzyme activity of CYP3A4", "setting": "CYP3A4 [2]", "result": "no induction"}, {"measurement": "inhibition of MATE1 transporter activity", "setting": "MATE1", "result": "no inhibition potential"}, {"measurement": "incidence of micronuclei vs vehicle control", "setting": "bone marrow of ICR mice", "result": "no significant increase"}, {"measurement": "ratio of polychromatic erythrocytes to total erythrocytes", "setting": "bone marrow of ICR mice", "result": "no significant decrease"}, {"measurement": "target-specific secondary pharmacologic activity", "setting": "[3]", "result": "did not exhibit any notable target-specific secondary pharmacologic activity"}, {"measurement": "inhibition of OAT3 transporter activity", "setting": "OAT3", "result": "no inhibition potential"}, {"measurement": "remaining MT218", "setting": "[4]", "result": 41.0, "unit": "%"}, {"measurement": "remaining MT218", "setting": "[5]", "result": 50.6, "unit": "%"}, {"measurement": "inhibition of OAT1 transporter activity", "setting": "OAT1", "result": "no inhibition potential"}, {"measurement": "inhibition of MATE2K transporter activity", "setting": "MATE2K", "result": "no inhibition potential"}, {"measurement": "effect on parameters of CNS function", "setting": "CNS functions", "result": "No MT218-related effect"}, {"measurement": "average remaining percentage of intact MT218", "setting": "[6]; 1 h", "result": 74.87, "unit": "%"}, {"measurement": "average remaining percentage of intact MT218", "setting": "[6]; 3 h", "result": 20.54, "unit": "%"}, {"measurement": "average remaining percentage of intact MT218", "setting": "[6]; 6 h", "result": 4.61, "unit": "%"}, {"measurement": "average remaining percentage of intact MT218", "setting": "[6]; 28 h", "result": 0, "unit": "%"}, {"measurement": "average remaining percentage of intact MT218", "setting": "[6]; 48 h", "result": 0, "unit": "%"}, {"measurement": "enzymatic degradation half-life (t1/2)", "setting": "[6]", "result": 1.63, "unit": "h"}, {"measurement": "inhibition of CYP2D6 activity", "setting": "CYP2D6", "result": "did not inhibit"}]}]}
